ChEMBL document CHEMBL1765074, “Synthesis, evaluation and structural studies of antiproliferative tubulin-targeting azetidin-2-ones” (Bioorg Med Chem, 2011)

How the values were obtained:
[1] = tested on: MCF7; experiment: Antiproliferative activity against human MCF7 cells by MTT assay; type: functional, cell-based
How it was run: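 MCF-7 cells grown in Eagle's MEM with 10% FBS, 2 mM L-glutamine, penicillin/streptomycin and 1% non-essential amino acids. Seeded at 2.5×10^4 cells/mL, left 24 h at 37°C, then treated 72 h across 1 nM–100 μM from ethanol stocks (vehicle 1% v/v). MTT at 1 mg/mL final for 2 h in darkness, DMSO solubilisation, absorbance read. IC50 is the mean of at least three experiments in triplicate.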

[2] = tested on: MDA-MB-231; experiment: Antiproliferative activity against human MDA-MB-231 cells by MTT assay; type: functional, cell-based
How it was run: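 MDA-MB-231 cells in DMEM with 10% FBS, 2 mM L-glutamine and penicillin/streptomycin were seeded at 2.5×10^4 cells/mL and held 24 h at 37°C. They then got ethanol-stock compound over 1 nM–100 μM (vehicle 1% v/v ethanol) for 72 h. MTT at 1 mg/mL final was added for 2 h in the dark, then DMSO for 20 min before absorbance. Untreated = 100% viability. IC50 is the mean ± S.E.M. of ≥3 triplicate experiments.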

[3] = Cytotoxicity against CD-1 mouse mammary epithelial cells seeded at 25000 cells/ml assessed as viable cells at 10 uM after 72 hrs by alamar blue assay; type: cell-based, Epithelial cell; conditions: read-out: Activity
How it was run: (§1)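 Primary mammary epithelial cells came from 14-18 day pregnant CD-1 mice and were seeded at 25,000 or 50,000 cells/mL. After 24 h they were exposed 72 h to 1 nM–100 μM compound from ethanol stocks (vehicle ethanol 1% v/v). Viability was read with alamar blue.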

[4] = Cytotoxicity against CD-1 mouse mammary epithelial cells seeded at 50000 cells/ml assessed as viable cells at 10 uM after 72 hrs by alamar blue assay; type: cell-based, Epithelial cell; conditions: read-out: Activity; how it was run: as §1
[5] = Cytotoxicity against CD-1 mouse mammary epithelial cells seeded at 25000 cells/ml assessed as viable cells at IC50 after 72 hrs by alamar blue assay; type: cell-based, Epithelial cell; conditions: read-out: Activity; how it was run: as §1
[6] = Cytotoxicity against CD-1 mouse mammary epithelial cells seeded at 50000 cells/ml assessed as viable cells at IC50 after 72 hrs by alamar blue assay; type: cell-based, Epithelial cell; conditions: read-out: Activity; how it was run: as §1
[7] = species: Bos taurus; experiment: Inhibition of bovine tubulin polymerization assessed as reduction in Vmax at 10 uM by spectrophotometry
How it was run: (§2)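 Purified bovine tubulin was mixed with GTP and polymerisation started by warming from 4 °C to 37 °C. Absorbance at 340 nm was recorded every 30 s for 60 min at 37 °C, with 1% v/v ethanol as vehicle. Fold change in Vmax was calculated against the ethanol control. Runs were in triplicate.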

[8] = Inhibition of bovine tubulin polymerization assessed as concentration required for 50% Vmax inhibition by spectrophotometry; design: species or system Bos taurus
[9] = Inhibition of bovine tubulin polymerization by spectrophotometry; design: species or system Bos taurus; how it was run: as §2

Row | SMILES | IC50 [1] [µM] | further results
1 | COc1ccc([C@@H]2C(c3cc4ccccc4n3C)C(=O)N2c2cc(OC)c(OC)c(OC)c2)cc1 (stereo partly drawn) | 6.6 | 
2 | COc1ccc([C@@H]2[C@@H](c3cccs3)C(=O)N2c2cc(OC)c(OC)c(OC)c2)cc1O | 0.007 | IC50 [2]: 0.18 µM; viability at 72 h, 10 µM [3]: 71.2%; viability at 72 h, 10 µM [4]: 74.8%; viability at 72 h [5]: 90.7%; viability at 72 h [6]: 90.6%; fold change (FC) [7]: 3.2; IC50 [8]: 1.37 µM; IC50 [9]: 6.25 µM
3 | COc1ccc([C@@H]2[C@@H](c3ccsc3)C(=O)N2c2cc(OC)c(OC)c(OC)c2)cc1O | 0.01 | IC50 [2]: 0.049 µM
4 | COc1ccc([C@@H]2[C@@H](c3cccs3)C(=O)N2c2cc(OC)c(OC)c(OC)c2)cc1N | 0.042 | IC50 [2]: 0.11 µM
5 | COc1ccc([C@@H]2[C@@H](C(O)c3ccc(C)s3)C(=O)N2c2cc(OC)c(OC)c(OC)c2)cc1 (stereo partly drawn) | 1.26 | 
6 | COc1ccc([C@@H]2/C(=C/c3cccs3)C(=O)N2c2cc(OC)c(OC)c(OC)c2)cc1 | 4.05 | 
7 | COc1ccc(C2/C(=C/c3ccc(C)s3)C(=O)N2c2cc(OC)c(OC)c(OC)c2)cc1 (stereo not drawn) | 0.58 | 
8 | COc1ccc([C@@H]2C(C3CCCCC3)C(=O)N2c2cc(OC)c(OC)c(OC)c2)cc1 (mixture of isomers) | 0.58 | 
9 | COc1ccc([C@H]2N(c3cc(OC)c(OC)c(OC)c3)C(=O)C2(C)c2ccccc2)cc1 (mixture of isomers) | 43.5 | 

More lines, main results first:

Row | IC50 [1] [µM] | SMILES | further results
10 | 1.1 | COc1ccc([C@@H]2[C@@H](C(O)c3ccoc3)C(=O)N2c2cc(OC)c(OC)c(OC)c2)cc1 (stereo partly drawn) | 
11 | 1.2 | COc1ccc([C@@H]2[C@@H](C(O)c3cccs3)C(=O)N2c2cc(OC)c(OC)c(OC)c2)cc1 (stereo partly drawn) | 
12 | 0.95 | COc1ccc([C@@H]2[C@@H](C(=O)c3cccs3)C(=O)N2c2cc(OC)c(OC)c(OC)c2)cc1 | 
13 | 0.47 | COc1ccc([C@@H]2[C@@H](C(=O)c3ccsc3)C(=O)N2c2cc(OC)c(OC)c(OC)c2)cc1 | 
